What was measured:
[1] = Theuraptic Index: ratio of ID 50 / ED 90 of compound against HSV 2; format: functional
Procedure, shortened: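 Index computed as cytotoxic ID50 over antiviral ED90. Antiviral activity was measured against HSV-2 (strain G) by plaque-reduction assay in Vero cells. Cytotoxicity was measured in rapidly dividing Vero cells.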

[2] = Theuraptic Index: ratio of ID 50 / ED 90 of compound against HSV 1; format: functional
Procedure, shortened: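 Index computed as cytotoxic ID50 over antiviral ED90. Antiviral activity was measured against HSV-1 (strain F) by plaque-reduction assay in Vero cells. Cytotoxicity was measured in rapidly dividing Vero cells.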

[3] = test system: Vero; assay: (§1) Compound was tested for antiviral activity against Herpes simplex virus-2 (Strain G) in vero cells by plaque reduction assay.; format: functional, Chlorocebus sabaeus
[4] = test system: Vero; assay: as §1; format: functional; settings: Chlorocebus sabaeus, read-out: ED50 (the source's name)
[5] = test system: Vero; assay: (§2) Compound was tested for antiviral activity against Herpes simplex virus-1 (Strain F) in vero cells by plaque reduction assay.; format: functional, Chlorocebus sabaeus
[6] = test system: Vero; assay: as §2; format: functional; settings: Chlorocebus sabaeus, read-out: ED50 (the source's name)

## CC(C)c1cn([C@@H]2O[C@H](CO)[C@@H](O)[C@@H]2F)c(=O)[nH]c1=O
[1]
  TI: > 11
[2]
  TI: > 92
[3]
  ED90: 72.3 µM
[4]
  EC50: 13 µM
[5]
  ED90: 8.7 µM
[6]
  EC50: 1 µM

## Cc1cn([C@@H]2O[C@H](CO)[C@@H](O)[C@@H]2F)c(=O)[nH]c1=O [5-METHYL-2'-FLUOROARAURACIL]
[1]
  TI: 31
[2]
  TI: 59
[3]
  ED90: 0.09 µM
[4]
  EC50: 0.023 µM
[5]
  ED90: 0.047 µM
[6]
  EC50: 0.018 µM

## C=CCc1cn([C@@H]2O[C@H](CO)[C@@H](O)[C@@H]2F)c(=O)[nH]c1=O
[1]
  TI: 52
[2]
  TI: 73
[3]
  ED90: 29.7 µM
[4]
  EC50: 6 µM
[5]
  ED90: 21.3 µM
[6]
  EC50: 3.3 µM

## CCCCc1cn([C@@H]2O[C@H](CO)[C@@H](O)[C@@H]2F)c(=O)[nH]c1=O
[1]
  TI: > 20
[2]
  TI: > 11
[3]
  ED90: 40.3 µM
[4]
  EC50: 15.9 µM
[5]
  ED90: 76 µM
[6]
  EC50: 11.1 µM

## CCC(C)c1cn([C@@H]2O[C@H](CO)[C@@H](O)[C@@H]2F)c(=O)[nH]c1=O (some centres undefined)
[3]
  ED90: >400 µM
[4]
  EC50: > 400 µM
[5]
  ED90: 305 µM
[6]
  EC50: 15.6 µM

## CCc1cn([C@@H]2O[C@H](CO)[C@@H](O)[C@@H]2F)c(=O)[nH]c1=O
[1]
  TI: 1770
[2]
  TI: 6540
[3]
  ED90: 0.96 µM
[4]
  EC50: 0.24 µM
[5]
  ED90: 0.26 µM
[6]
  EC50: 0.024 µM

## CCCc1cn([C@@H]2O[C@H](CO)[C@@H](O)[C@@H]2F)c(=O)[nH]c1=O
[1]
  TI: 310
[2]
  TI: 551
[3]
  ED90: 7.58 µM
[4]
  EC50: 0.9 µM
[5]
  ED90: 4.27 µM
[6]
  EC50: 0.48 µM

## CC(C)Cc1cn([C@@H]2O[C@H](CO)[C@@H](O)[C@@H]2F)c(=O)[nH]c1=O
[3]
  ED90: 422 µM
[4]
  EC50: 113 µM
[5]
  ED90: 92.7 µM
[6]
  EC50: 28.7 µM
